Mcl1 Bid PPI – Mcl-1/Bid binding inhibitors, primary screen, biochemical, TR-FRET, 1536-well. Induced myeloid leukemia cell differentiation protein Mcl-1 (Homo sapiens), Q07820. TR-FRET Mcl-1/Bid-Dy647 peptide binding. inhibition, % at 21.7 µM. hit rate 0.97% among 220,000;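 active = compounds that cut the binding signal by more than half at the single screening dose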;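 also: His-tagged Mcl-1 with europium anti-His antibody binding Bid BH3 peptide; 0% = Mcl-1 plus peptide wells and 100% = peptide-only wells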
MCL1 BIM primary – inhibitors of MCL1 binding to BIM-BH3, primary screen, biochemical, fluorescence polarization | Induced myeloid leukemia cell differentiation protein Mcl-1 (Homo sapiens), Q07820 | GST-MCL1 / FITC-Bim-BH3 fluorescence polarization | inhibition, % at 10.9 µM | hit rate 0.68% among 320,000;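 active = inhibition above the mean inhibition of all tested compounds plus 3 SD, set per campaign, cut at about 40% in these data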;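 also: 0% = DMSO wells and 100% = unlabeled Bim-BH3 peptide control; higher means more loss of mP so more displacement of Bim peptide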
Mcl-1 Bim block – inhibitors of Bim peptide binding to Mcl-1, primary screen, biochemical, bead-based flow cytometry, multiplex. Induced myeloid leukemia cell differentiation protein Mcl-1 (Homo sapiens), Q07820. Bim peptide-Mcl-1 binding. inhibition, % at 10 µM. hit rate 0.1% among 190,000; in the data active = inhibition above about 40%;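 also: 0% = no compound tracer wells and 100% = peptide blocker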
Mcl1 Noxa PPI – Mcl-1/Noxa binding inhibitors, primary screen, biochemical, TR-FRET, 1536-well. Induced myeloid leukemia cell differentiation protein Mcl-1 (Homo sapiens), Q07820. TR-FRET Mcl-1/Noxa peptide binding, 2 h. inhibition, % at 21.7 µM. hit rate 1.5% among 220,000. AID 1022, 2008;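 active = compounds that cut the protein-peptide binding signal by more than 50% relative to plate controls in a single-dose test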;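 also: His-tagged Mcl-1 with rhodamine Noxa BH3 peptide and terbium anti-His antibody; 0% = Mcl-1 plus Noxa peptide wells and 100% = peptide-only wells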
RBBP9 inhibitor – human RBBP9 inhibitors, primary screen, biochemical, fluorescence polarization, FP-Rh probe, HTS | recombinant RBBP9 | inhibition, % at 7.94 µM | hit rate 0.2% among 220,000 | AID 1515, 2009;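 active = inhibition above the campaign mean of all tested compounds plus 3 SD, cut at about 14% in these data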;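 also: plate controls were DMSO wells with RBBP9 for no effect and wells lacking RBBP9 protein for full effect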
Target sequence (O75884 whole entry, looked up): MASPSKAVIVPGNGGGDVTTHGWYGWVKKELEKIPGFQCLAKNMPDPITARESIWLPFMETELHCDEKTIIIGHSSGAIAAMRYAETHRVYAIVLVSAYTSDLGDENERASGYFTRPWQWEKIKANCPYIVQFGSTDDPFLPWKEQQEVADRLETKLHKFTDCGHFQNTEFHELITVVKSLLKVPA
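system = RBBP9 protein | input = RBBP9 at 2.5 µM in dispensed solution, before mixing | measured by = fluorescence polarization (mP), excitation 525 nm, emission 598 nm | incubation = enzyme-compound preincubation 30 min, then probe labeling 45 min, 25 °C | buffer or medium = Tris-NaCl-Pluronic buffer, pH 8.0 | compound = single dose 7.94 µM | also added = FP-Rh probe, 375 nM dispensing solution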
EBV gp42 block – Epstein-Barr virus gp42 inhibitors, primary screen, biochemical, uHTS, fluorescence polarization; Glycoprotein 42 (Epstein-Barr virus (strain AG876)), Q1HVG2; hit rate 0.42% among 220,000; inhibition, % (tested at 21.74 µM); Fluorescence polarization binding assay, mP read-out; in the data active = inhibition above about 50%
Target sequence (Q1HVG2 whole entry, looked up): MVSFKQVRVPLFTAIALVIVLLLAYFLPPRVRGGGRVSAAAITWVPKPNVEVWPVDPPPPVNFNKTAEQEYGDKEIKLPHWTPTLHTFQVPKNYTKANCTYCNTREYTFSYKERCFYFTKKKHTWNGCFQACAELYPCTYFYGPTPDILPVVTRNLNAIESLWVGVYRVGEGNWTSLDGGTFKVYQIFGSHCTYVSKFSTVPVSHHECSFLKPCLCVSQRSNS
* hit, by the source's call. This is a sample that favours compounds with a hit; in the whole collection about 2.2% have one here.

What do the screens show for `COc1cc2c(cc1OC)CN(C(=O)/C=C/c1ccccc1[N+](=O)[O-])CC2`?
MCL1 BIM primary: 5

What do the screens show for `Cc1ccccc1C(=O)Nc1ccc(N2CCCC2)cc1`?
Mcl1 Bid PPI: -56; MCL1 BIM primary: 7; Mcl-1 Bim block: 1; Mcl1 Noxa PPI: 33; RBBP9 inhibitor: -3; EBV gp42 block: -9

Results for CC(C)(C)c1ccc(C(CC(=O)O)NC(=O)Cc2ccccc2)cc1 (configuration not stated) ?
MCL1 BIM primary: -6

How did Cn1c(C=O)c(-c2ccc3cc[nH]c3c2)c2ccccc21 do in these assays?
MCL1 BIM primary: -8

Results for CC1CN(C(=O)N2c3ccccc3Sc3ccccc32)CC(C)O1 (configuration not stated) ?
Mcl1 Bid PPI: -3; MCL1 BIM primary: -2; Mcl-1 Bim block: -5; Mcl1 Noxa PPI: 22; RBBP9 inhibitor: -1; EBV gp42 block: 4

How did Cc1cc(C(=O)O)ccc1-c1ccc(/C=C2\NC(=O)N(Cc3ccccc3Cl)C2=O)o1 do in these assays?
Mcl1 Bid PPI: -16; MCL1 BIM primary: 29; Mcl-1 Bim block: 1; Mcl1 Noxa PPI: 61*; RBBP9 inhibitor: 2; EBV gp42 block: -34

Results for Cc1cc(C(F)F)n2nc(C(=O)Nc3sc4c(c3C(N)=O)CCC4)nc2n1 ?
Mcl1 Bid PPI: -87; MCL1 BIM primary: 30; Mcl-1 Bim block: -12; Mcl1 Noxa PPI: 74*; RBBP9 inhibitor: -9; EBV gp42 block: 12

How did O=C(O)c1ccc(N2C(=O)/C(=C/c3ccc(-c4ccc([N+](=O)[O-])cc4)o3)C=C2c2ccccc2)cc1 do in these assays?
Mcl1 Bid PPI: 99*; MCL1 BIM primary: -48; Mcl-1 Bim block: 3; Mcl1 Noxa PPI: 108*; RBBP9 inhibitor: -6; EBV gp42 block: 82*

Results for O=C(O)c1cccc(-n2cccc2C=C2C(=O)c3ccccc3C2=O)c1 ?
Mcl1 Bid PPI: -113; MCL1 BIM primary: 7; Mcl-1 Bim block: 27; Mcl1 Noxa PPI: 26; RBBP9 inhibitor: 2; EBV gp42 block: 0

How did CC1=C(C(=O)OCC(C)C)C(c2ccsc2)NC(=O)N1 (configuration not stated) do in these assays?
Mcl1 Bid PPI: -5; MCL1 BIM primary: -6; Mcl-1 Bim block: -3; Mcl1 Noxa PPI: 79*; RBBP9 inhibitor: -3; EBV gp42 block: -4

Results for COc1cc(/C=N/N(C)c2ccccc2)ccc1O ?
Mcl1 Bid PPI: -36; MCL1 BIM primary: 3; Mcl-1 Bim block: 0; Mcl1 Noxa PPI: 56*; RBBP9 inhibitor: 7; EBV gp42 block: -18

Results for N=c1oc2cc(O)ccc2cc1C(=O)Nc1ccc(Br)cc1 ?
MCL1 BIM primary: 3

Results for O=C(OCC(=O)N1CCCC1=O)C1COc2ccccc2O1 (configuration not stated) ?
Mcl1 Bid PPI: -3; MCL1 BIM primary: 1; Mcl-1 Bim block: 0; Mcl1 Noxa PPI: 58*; RBBP9 inhibitor: 8; EBV gp42 block: -2

Results for COc1ccc(S(=O)(=O)N2CCN(C(=O)Nc3ccccc3OC)CC2)cc1 ?
MCL1 BIM primary: -3

Results for Cc1ccc(C(=O)n2nc(-c3ccccc3)nc2NCc2ccco2)cc1 ?
Mcl1 Bid PPI: -8; MCL1 BIM primary: -3; Mcl-1 Bim block: 4; Mcl1 Noxa PPI: 12; RBBP9 inhibitor: -14; EBV gp42 block: -1

Results for Cc1cc(C)c2c(c1)C1C=CCC1C(c1ccc(S(=O)(=O)N3CCOCC3)cc1)N2 (configuration not stated) ?
Mcl1 Bid PPI: 70*; MCL1 BIM primary: 36; Mcl-1 Bim block: 0; Mcl1 Noxa PPI: 95*; RBBP9 inhibitor: -10; EBV gp42 block: -11

How did CC1C(=O)NN=C1C(=O)N/N=C\c1ccc(O)cc1O (configuration not stated) do in these assays?
Mcl1 Bid PPI: -75; MCL1 BIM primary: 8; Mcl-1 Bim block: 1; Mcl1 Noxa PPI: 74*; RBBP9 inhibitor: -6; EBV gp42 block: 2

Results for O=C1C=CC(=O)C(C2=C3C(=O)N(CCc4ccccc4)CC(=O)N3CCC2)=C1 ?
Mcl1 Bid PPI: -49; MCL1 BIM primary: 20; Mcl-1 Bim block: -7; Mcl1 Noxa PPI: 84*; RBBP9 inhibitor: 6; EBV gp42 block: -17

How did Cc1nnc(SCc2cc(=O)oc3ccc4ccccc4c23)n1Cc1ccccc1 do in these assays?
Mcl1 Bid PPI: 71*; MCL1 BIM primary: 9; Mcl-1 Bim block: -2; Mcl1 Noxa PPI: 17; RBBP9 inhibitor: -3; EBV gp42 block: -11

What do the screens show for `O=C(N/N=C/c1ccncc1)c1ccc(-n2cccc2)cc1`?
Mcl1 Bid PPI: -11; MCL1 BIM primary: 11; Mcl-1 Bim block: -2; Mcl1 Noxa PPI: 59*; RBBP9 inhibitor: -3; EBV gp42 block: 24

How did CCC(C)NCCOCCSc1ccc(Cl)cc1 (configuration not stated) do in these assays?
Mcl1 Bid PPI: 52*; MCL1 BIM primary: 5; Mcl-1 Bim block: -5; Mcl1 Noxa PPI: 4; RBBP9 inhibitor: 0; EBV gp42 block: -1

How did CCSc1ncc(/C=N/Nc2ccc([N+](=O)[O-])cc2)n1C do in these assays?
Mcl1 Bid PPI: 41; MCL1 BIM primary: -65; Mcl-1 Bim block: -3; Mcl1 Noxa PPI: 80*; RBBP9 inhibitor: 4; EBV gp42 block: -21

How did O=c1cc(O)c2sc(Nc3ccc(Cl)c(F)c3)nc2[nH]1 do in these assays?
Mcl1 Bid PPI: -180; MCL1 BIM primary: -40; Mcl1 Noxa PPI: 51*; RBBP9 inhibitor: 5; EBV gp42 block: -23

How did O=C(Nc1cccc(Oc2ccc(C(=O)O)c(C(=O)O)c2)c1)c1ccc(-c2ccccc2)cc1 do in these assays?
Mcl1 Bid PPI: -49; MCL1 BIM primary: 12; Mcl1 Noxa PPI: 80*; RBBP9 inhibitor: -13; EBV gp42 block: 14

Results for CCOc1ccc(C(=O)NC(=S)Nc2ccc(N3CCC(C)CC3)cc2)cc1[N+](=O)[O-] ?
Mcl1 Bid PPI: 54*; Mcl-1 Bim block: -3; Mcl1 Noxa PPI: 45; RBBP9 inhibitor: 2; EBV gp42 block: -5

How did CCOC(=O)c1[nH]c2ccc(Cl)cc2c1NC(=O)/C=C/c1ccc2c(c1)OCO2 do in these assays?
Mcl1 Bid PPI: -21; MCL1 BIM primary: -1; Mcl-1 Bim block: -3; Mcl1 Noxa PPI: 23; RBBP9 inhibitor: 0; EBV gp42 block: -27

Results for COc1ccc(/C=C(\C#N)C(=O)Nc2cccc3ncccc23)cc1OC ?
Mcl1 Bid PPI: -38; MCL1 BIM primary: 18; Mcl1 Noxa PPI: 55*; RBBP9 inhibitor: -29; EBV gp42 block: 1

Results for CCCN1CCC(NC(=S)Nc2ccc([N+](=O)[O-])cc2)CC1 ?
Mcl1 Bid PPI: -25; MCL1 BIM primary: 8; Mcl-1 Bim block: -2; Mcl1 Noxa PPI: 9; RBBP9 inhibitor: 5; EBV gp42 block: -1

How did O=C1c2ccccc2C(=O)N1c1ccc(Cl)cc1 do in these assays?
Mcl1 Bid PPI: -30; MCL1 BIM primary: 2; Mcl-1 Bim block: -25; Mcl1 Noxa PPI: -22; RBBP9 inhibitor: -5; EBV gp42 block: -12

Screens (PubChem BioAssay)
